This note sets out measurements from ChEMBL document CHEMBL4321840, “Start Selective and Rigidify: The Discovery Path toward a Next Generation of EGFR Tyrosine Kinase Inhibitors” (J Med Chem, 2019).

For orientation: IC50 means the concentration that gives 50% inhibition. As usually defined, the Papp is the rate of passage across a membrane or cell layer, normalised by area and donor concentration. The term fraction unbound denotes free concentration divided by total concentration. In general, solubility refers to the dissolved amount per volume that the medium holds. The low end stands for a poorly soluble substance, the high end for a readily soluble substance.

Values after ≈ are worked out from the molar mass of the structure shown. Some results are limits rather than exact numbers.

Series [1] has as its target T1, Epidermal growth factor receptor (Homo sapiens, UniProt P00533, C797S/EX19DEL/T790M). The series is described as follows: Inhibition of phosphorylated EGFR del19/T790M/C797S triple mutant (unknown origin) expressed in mouse BaF3 cells incubated for 4 hrs by Alphascreen assay. The series is classed as cell-based. Background: Alpha assays give light when donor and acceptor beads are brought close together.

A short description of series [2]: Selectivity index, ratio of IC50 for antiproliferative activity against mouse BAF3 cells harboring wild type EGFR to IC50 for antiproliferative activity against mouse BAF3(transformed) cells harboring EGFR del19/T790M/C797S triple mutant incubated for 72 hrs by Celltiter-Glo luminescent cell viability assay. The series is classed as functional. The procedure, abridged: (§1)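 Murine Ba/F3 cells retrovirally transduced with GFP plus EGFR wt, del19 or del19/T790M/C797S, then puromycin-selected. Mutant lines were made IL-3-independent; wt line grown on EGF without IL-3. EGFR-independent control cells carried GFP-only vector and were kept in IL-3. Seeded at 5x10³/100 µl, treated 72 h at 37 °C, viability read by CellTiter-Glo luminescence. Technical and biological triplicates. Geometric mean of ≥3 independent runs. Selectivity ratio = wt IC50 / del19/T790M/C797S IC50.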
For orientation: In ATP-based viability assays light output follows the ATP content of the culture.

The nature of series [3]: Inhibition of EGFR del19/T790M/C797S triple mutant in mouse BAF3 cells assessed as reduction in cell proliferation incubated for 72 hrs by Celltiter-Glo luminescent cell viability assay. The series is classed as cell-based. The conditions noted are these: BaF3, 72 h. The procedure, abridged: as §1
The subject of a further series is BaF3. The series is described as follows: Cytotoxicity against mouse BAF3 cells incubated for 72 hrs by Celltiter-Glo luminescent cell viability assay. The series is classed as cell-based. The conditions noted are these: BaF3, 72 h. In a few lines:
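Mutant lines were made IL-3-independent; wt line grown on EGF without IL-3. EGFR-independent control cells carried GFP-only vector and were kept in IL-3. Seeded at 5x10³/100 µl, treated 72 h at 37 °C, viability read by CellTiter-Glo luminescence. Technical and biological triplicates. Geometric mean of ≥3 independent runs.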

A short description of series [4]: Hepatic clearance in human cryopreserved hepatocytes at 1 uM measured after 240 mins by LC-MS/MS analysis relative to hepatic blood flow. The series is classed as ADME, cell-based, Hepatocyte. Particulars: read-out: CLH. The procedure, abridged: (§2)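 Compound (1 µM) incubated with cryopreserved hepatocytes. Depletion followed over 240 min by LC/MS/MS quantitation. In vivo hepatic clearance predicted with the well-stirred model and expressed as percent of hepatic blood flow (%QH).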

A short description of series [5]: Apparent permeability of compound at pH 7.4 by LC-MS based PAMPA method. The series is classed as ADME. The procedure, abridged:
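PAMPA at pH 7.4. A microfilter disc coated with immobilized artificial phospholipid membrane layers separates donor and acceptor chambers. Compound concentrations in both chambers are followed over time by LC/MS and compared with the donor concentration before incubation.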

The nature of series [6]: Protein binding in human plasma assessed as free fraction after 3 hrs by HPLC-MS/MS-based equilibrium dialysis method. The series is classed as ADME, cell-free. The procedure, abridged: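 Equilibrium dialysis: human plasma spiked with compound and dialyzed against Soerensen buffer (pH 7.4) for 3 h at 37 °C. Compound in plasma and buffer quantified by HPLC/MS-MS to calculate binding and free fraction.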
A general note: Equilibrium dialysis compares concentrations on both sides of a semipermeable membrane.

Series [7] can be described thus: Aqueous solubility of compound in McIlvaine buffer at 1 mg/ml at pH 6.8 by HPLC-DAD/UV analysis. The series is classed as physicochemical. The procedure, abridged:
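Solid compound dispensed at 1 mg/mL into aqueous McIlvaine buffer (pH 6.8). Reference sample dissolved in acetonitrile/water (1:1). Dissolved concentration quantified by HPLC-DAD/UV.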

A short description of series [8]: Hepatic clearance in mouse cryopreserved hepatocytes at 1 uM measured after 240 mins by LC-MS/MS analysis relative to hepatic blood flow. The series is classed as ADME, cell-based, Hepatocyte. The conditions noted are these: read-out: CLH. The procedure, abridged: as §2
Series [9] in a line: Protein binding in mouse plasma assessed as free fraction after 3 hrs by HPLC-MS/MS-based equilibrium dialysis method. The series is classed as ADME, cell-free. The procedure, abridged:
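Equilibrium dialysis of compound-spiked plasma against Soerensen buffer (pH 7.4) for 3 hours at 37°C. Compound levels in the plasma and buffer sides quantified by HPLC/MS-MS to give the bound and free fractions.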

The subject of series [10] is PC-9. The experiment in a line: Antiproliferative activity against human PC9 cells harboring EGFR del19/T790M/C797S triple mutant incubated for 96 hrs by Celltiter-Glo luminescent cell viability assay. The series is classed as functional, cell-based. The conditions noted are these: PC-9, 96 h. The procedure, abridged:
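Cells plated in 96-well plates (A431 5000/well in DMEM + 10% FBS + sodium pyruvate; PC-9 del19/T790M/C797S 2000/well in RPMI + 10% FBS). Compound added 24 h after plating, then 96 h at 37°C, 5% CO2. Viability read by CellTiter-Glo luminescence, normalised to DMSO-treated cells, IC50 fitted. Technical and biological triplicates.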

Series [11] deals with T1, Epidermal growth factor receptor. The series is described as follows: Inhibition of GST-fusion tagged EGFR del19/T790M/C797S triple mutant (unknown origin) (696 to 1022 residues) expressed in insect cells assessed as decrease in phosphorylation of ULight-poly-GT using poly-GT as substrate in presence of ATP.
Series [12] deals with Epidermal growth factor receptor (Homo sapiens, UniProt P00533, C797S/L858R/T790M). The experiment in a line: Inhibition of GST-fusion tagged EGFR L858R/T790M/C797S triple mutant (unknown origin) (696 to 1022 residues) expressed in insect cells assessed as decrease in phosphorylation of ULight-poly-GT using poly-GT as substrate in presence of ATP.
The target in series [13] is Epidermal growth factor receptor (Homo sapiens, UniProt P00533). The experiment in a line: Inhibition of human recombinant GST-tagged wild type EGFR expressed in baculovirus expression system assessed as decrease in phosphorylation of ULight-poly-GT using ULight-poly-GT as substrate incubated for 90 mins in presence of ATP by TR-FRET LANCE assay.
The species entered for a further series is Homo sapiens. The experiment in a line: Selectivity ratio of IC50 for inhibition of human recombinant GST-tagged wild type EGFR expressed in baculovirus expression system to IC50 for inhibition of GST-fusion tagged EGFR del19/T790M/C797S triple mutant (unknown origin) (696 to 1022 residues) expressed in insect cells. The procedure, abridged:
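TR-FRET kinase assays on ULight-poly-GT substrate (200 nM) with ATP 100 µM, final enzyme 1.5 nM (wt) or 15 nM (del746-750/T790M/C797S). Buffer was HEPES pH 7.3, MgCl2, EGTA, Tween 20, DTT. Reaction ran 90 min at room temperature and was stopped with EDTA plus Eu-anti-pTyr antibody, read after 60 min. Top concentration 100 µM with eleven fivefold dilutions in duplicate. IC50 from a 4-parameter logistic fit; ratio is wt IC50 over mutant IC50.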

Series [14] relates to PC-9. The experiment in a line: Antitumor activity against human PC9 cells harboring del19/T790M/C797S triple mutant xenografted in BomTac:NMRI-Foxn1nu mouse assessed as tumor growth inhibition at 10 mg/kg, po qd administered for 19 days relative to control. The conditions noted are these: PC-9, po, 456 h, read-out: TGI. The series is classed as functional. The procedure, abridged:
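Female BomTac:NMRI-Foxn1nu mice, 6-8 weeks old, implanted s.c. with 5×10⁶ PC-9 del19/T790M/C797S cells. Randomized by tumor size on day 7 (N=8 per treated group, N=10 vehicle). […] Tumor size and body weight measured three times weekly. Tumor volumes compared by one-sided decreasing Mann–Whitney test.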

A short description of series [15]: Inhibition of EGFR del19 mutant in mouse BAF3 cells incubated for 72 hrs by Celltiter-Glo luminescent cell viability assay. The series is classed as cell-based. The conditions noted are these: BaF3, 72 h. The procedure, abridged:
as §1

A short description of series [16]: Volume of distribution in NMRI mouse at 10 mg/kg, po or 1 mg/kg, iv. The series is classed as ADME, organism-based. Particulars: in vivo. In a few lines: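 NMRI mice (n=3 per group) dosed orally at 10 mg/kg or intravenously at 1 mg/kg. Five plasma samples per mouse at set time points. Plasma protein precipitated with acetonitrile, compound quantified by LC-MS/MS against a calibration curve.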

The subject of a further series is A-431. The experiment in a line: Antiproliferative activity against human A431 cells harboring EGFR wild type incubated for 96 hrs by Celltiter-Glo luminescent cell viability assay. The series is classed as functional, cell-based. The conditions noted are these: A-431, 96 h.

Sequence of Epidermal growth factor receptor (Homo sapiens, UniProt P00533, C797S/L858R/T790M) (P00533 25-1210 T790M/C797S/L858R limits assumed): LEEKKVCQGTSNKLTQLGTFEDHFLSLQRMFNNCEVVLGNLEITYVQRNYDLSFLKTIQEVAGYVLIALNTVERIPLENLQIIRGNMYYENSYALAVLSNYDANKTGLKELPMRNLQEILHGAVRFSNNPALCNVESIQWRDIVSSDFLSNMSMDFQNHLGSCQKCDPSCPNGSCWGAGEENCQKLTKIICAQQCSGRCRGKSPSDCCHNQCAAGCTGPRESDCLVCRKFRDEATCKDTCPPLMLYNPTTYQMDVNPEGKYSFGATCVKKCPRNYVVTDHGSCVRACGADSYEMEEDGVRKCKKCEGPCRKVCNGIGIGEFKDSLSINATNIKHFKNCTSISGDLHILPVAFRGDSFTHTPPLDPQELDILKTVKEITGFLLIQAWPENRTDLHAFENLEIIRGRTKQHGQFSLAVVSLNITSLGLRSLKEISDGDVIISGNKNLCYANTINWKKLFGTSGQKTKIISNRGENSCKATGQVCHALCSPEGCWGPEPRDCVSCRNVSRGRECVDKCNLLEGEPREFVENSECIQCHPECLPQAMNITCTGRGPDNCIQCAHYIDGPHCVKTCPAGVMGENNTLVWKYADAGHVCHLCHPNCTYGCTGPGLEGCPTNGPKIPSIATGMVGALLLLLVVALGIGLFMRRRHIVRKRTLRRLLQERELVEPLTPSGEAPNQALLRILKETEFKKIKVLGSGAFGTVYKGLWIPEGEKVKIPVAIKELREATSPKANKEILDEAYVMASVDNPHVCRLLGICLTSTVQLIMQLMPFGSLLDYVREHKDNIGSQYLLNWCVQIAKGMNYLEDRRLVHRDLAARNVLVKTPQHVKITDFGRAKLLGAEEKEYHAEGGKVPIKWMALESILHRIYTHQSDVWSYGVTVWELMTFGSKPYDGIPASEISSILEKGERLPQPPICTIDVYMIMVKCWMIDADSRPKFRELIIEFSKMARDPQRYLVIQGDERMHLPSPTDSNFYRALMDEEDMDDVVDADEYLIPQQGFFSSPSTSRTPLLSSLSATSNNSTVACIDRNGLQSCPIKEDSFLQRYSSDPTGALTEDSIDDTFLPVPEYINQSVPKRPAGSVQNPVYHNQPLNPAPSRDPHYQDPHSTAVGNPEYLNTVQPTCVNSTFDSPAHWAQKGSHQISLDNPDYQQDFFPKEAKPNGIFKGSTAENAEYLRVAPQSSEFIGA
T1 sequence (P00533 whole entry, looked up, stated change not applied): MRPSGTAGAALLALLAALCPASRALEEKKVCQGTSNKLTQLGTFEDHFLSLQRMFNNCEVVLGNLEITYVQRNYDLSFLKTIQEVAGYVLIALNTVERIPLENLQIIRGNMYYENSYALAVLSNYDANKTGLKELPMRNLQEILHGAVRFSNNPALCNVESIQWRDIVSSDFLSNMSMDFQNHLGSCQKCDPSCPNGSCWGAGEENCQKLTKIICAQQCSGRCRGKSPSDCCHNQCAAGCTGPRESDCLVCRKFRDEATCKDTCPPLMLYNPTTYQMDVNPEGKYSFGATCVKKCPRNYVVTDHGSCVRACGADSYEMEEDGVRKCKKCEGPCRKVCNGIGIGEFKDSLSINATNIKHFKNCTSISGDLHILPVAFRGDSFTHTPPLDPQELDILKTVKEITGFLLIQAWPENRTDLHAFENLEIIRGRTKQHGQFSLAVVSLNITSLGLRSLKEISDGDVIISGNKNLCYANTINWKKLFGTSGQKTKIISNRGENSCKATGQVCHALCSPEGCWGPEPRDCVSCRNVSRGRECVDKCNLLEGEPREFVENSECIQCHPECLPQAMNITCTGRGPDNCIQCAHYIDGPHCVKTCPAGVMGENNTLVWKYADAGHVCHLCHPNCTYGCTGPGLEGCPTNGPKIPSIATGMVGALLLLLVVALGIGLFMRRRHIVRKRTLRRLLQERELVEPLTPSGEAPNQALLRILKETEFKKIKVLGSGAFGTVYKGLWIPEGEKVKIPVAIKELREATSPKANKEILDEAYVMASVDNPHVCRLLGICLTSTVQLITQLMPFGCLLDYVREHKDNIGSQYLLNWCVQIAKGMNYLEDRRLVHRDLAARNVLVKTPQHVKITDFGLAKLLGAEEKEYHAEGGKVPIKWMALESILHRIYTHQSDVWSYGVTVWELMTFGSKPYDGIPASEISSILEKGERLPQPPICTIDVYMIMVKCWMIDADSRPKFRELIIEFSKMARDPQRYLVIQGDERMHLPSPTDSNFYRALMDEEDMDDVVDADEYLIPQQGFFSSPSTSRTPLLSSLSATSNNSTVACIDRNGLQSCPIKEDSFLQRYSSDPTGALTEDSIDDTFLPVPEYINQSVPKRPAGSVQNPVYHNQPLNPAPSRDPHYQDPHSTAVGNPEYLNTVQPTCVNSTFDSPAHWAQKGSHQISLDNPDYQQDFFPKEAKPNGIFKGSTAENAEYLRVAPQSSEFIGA
Sequence of Epidermal growth factor receptor (Homo sapiens, UniProt P00533) (P00533 whole entry, the tested form may be a part): as the sequence (P00533 whole entry, looked up, stated change not applied) above

Regarding `O=C1/N=C2\Nc3ccccc3N2CCCCCOc2ccccc2-c2cc1ccn2`, the IC50 in series [1] came to 3 nM; in series [3], 27 nM; in the series with BaF3, 1600 nM. For the same compound, the “Ratio IC50” value in series [2] was found to be 48.

Regarding `Cc1cc2cc(n1)-c1cnn(C)c1OCCC[C@@H](C)CN1/C(=N/C2=O)Nc2ccccc21`, the results for the 50% inhibitory concentration (IC50) (in series [1]; in series [3]; in the series with BaF3) were 0.8 nM, 1 nM and 1000 nM, respectively. The results for the hepatic extraction ratio at 4 h, 1 µM in series [4] and in series [8] were 0.12 and 0.47, respectively. For the same compound, the apparent permeability (Papp) in series [5] came out at 0.2 ×10⁻⁶ cm/s. The figures for the fraction unbound at 3 h in series [6] and in series [9] were 0.5 and less than 0.3, respectively. This compound also gave a solubility in [7] of less than 0.1 µg/mL. Also, the “Ratio IC50” value in series [2] is listed as more than 1000.

With `Cc1cc2cc(n1)-c1cnn(C)c1OCCCCCN1/C(=N/C2=O)Nc2ccccc21`, the IC50 came out at 1 nM in [1], 5 nM in series [3] and 1700 nM with BaF3. The “Ratio IC50” value in series [2] was found to be 460.

As for `C=CC(=O)Nc1cc(Nc2nccc(-c3cn(C)c4ccccc34)n2)c(OC)cc1N(C)CCN(C)C` [OSIMERTINIB], the Papp in [5] was found to be 2.7 ×10⁻⁶ cm/s. In addition, the solubility in series [7] amounted to 86 µg/mL (≈ 172 µM). Also, the free fraction (fraction unbound) at 3 h in series [9] was less than 0.1. Besides, the IC50 in the series with PC-9 [10] was more than 1000 nM; in [3], 780 nM; in the series with BaF3, 1100 nM.

Regarding `CC(C)(O)Cn1/c(=N/C(=O)c2cccc(-c3cccnc3)c2)[nH]c2ccccc21`, the 50% inhibitory concentration (IC50) in series [1] is 1400 nM; in [11], 173 nM; in [12], 2700 nM; in series [13], more than 100000 nM.

Consider `Cn1cc(-c2cc(C(=O)/N=c3\[nH]c4ccccc4n3CC(C)(C)O)ccn2)cn1`, for which the half-inhibitory concentration (IC50) in [1] is 43 nM; in series [11], 72 nM; in series [12] it was 519 nM; in [13] it was more than 100000 nM; in series [3] it was 333 nM; in the series on BaF3, 8900 nM.

For the compound `Cn1ncc2c1OCCCCCN1/C(=N/C(=O)c3cc(F)nc-2c3)Nc2ccccc21`, the IC50 in series [1] was 1.2 nM; in [3], 6 nM; with BaF3 it was 330 nM. The “Ratio IC50” value in series [2] was 45.

Consider `CC(C)(O)Cn1/c(=N/C(=O)c2ccnc(-c3ccccc3)c2)[nH]c2ccccc21`, for which the IC50 was 22 nM in series [1]; 35 nM in series [11]; more than 100000 nM in series [13]; 150 nM in series [3]; more than 25000 nM in the series with BaF3.

With `CC(C)(O)Cn1/c(=N/C(=O)c2ccnc(-c3cccnc3)c2)[nH]c2ccccc21`, the half-inhibitory concentration (IC50) in series [3] worked out at 270 nM.

Regarding `CC(C)(O)Cn1/c(=N/C(=O)c2cc(F)cc(-c3cccnc3)c2)[nH]c2ccccc21`, the IC50 in series [1] is 790 nM; in series [11] it was 250 nM; in series [12], 2100 nM; in series [13], more than 100000 nM. Besides, in the series filed under Homo sapiens, the Ratio IC50 is more than 400.

Take `Cc1cc2cc(n1)-c1cnn(C)c1OCCC[C@@H](C)CN1/C(=N/C2=O)Nc2ccc(CN3CCN(C)CC3)cc21`: the inhibition in vivo at 10 mg/kg with PC-9 [14] was 121%. Besides, the IC50 in series [15] turned out to be 1 nM; in the series on A-431, 200 nM; in the series on PC-9 [10] it was 1.3 nM; in [3] it was 0.2 nM; in the series with BaF3 it was 1100 nM. Moreover, the Papp in series [5] stood at 5.3 ×10⁻⁶ cm/s. The Vd in series [16] came to 4.2 L/kg. In series [7], the concentration in solution (solubility) came to 95 µg/mL (≈ 175 µM).

As for `COc1ccncc1-c1cc(C(=O)/N=c2\[nH]c3ccccc3n2CC(C)(C)O)ccn1`, the half-inhibitory concentration (IC50) is 1 nM in [1], not above 3 nM in series [11], 51 nM in series [3] and 990 nM in the series with BaF3.
